From ChEMBL document CHEMBL5143728, “Next-Generation Diprovocims with Potent Human and Murine TLR1/TLR2 Agonist Activity That Activate the Innate and Adaptive Immune Response” (J Med Chem, 2022)

How the values were obtained:
Toll-like receptor 1/2 = Toll-like receptor 1/2 (Homo sapiens, UniProt O60603+Q15399); assay: Agonist activity at TLR1/TLR2 in human THP-1 derived macrophages assessed as stimulation of TNF alpha release measured for 4 hrs by ELISA based assay relative to diprovocim-1; assay type: cell-based; design: Activity: concentration or dose not given beside the values; conditions: filed as agonist
Method in brief: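 THP-1 cells differentiated with 100 nM PMA in RPMI/10% FBS for 24 h, washed, then rested 24 h in fresh medium. Seeded at 0.5 × 10⁵ cells/well and exposed to graded compound concentrations for 4 h, with final DMSO held at 0.1%. LPS served as positive control and DMSO as negative control. Supernatant human TNF-α was read by ELISA. EC50 from duplicate means.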

[1] = biological target: Toll-like receptor 1/2 (Mus musculus) (UniProt Q9QUN7+Q9EPQ1); assay: Agonist activity at TLR1/TLR2 in wild type C57BL/6J mouse macrophages assessed as stimulation of TNF alpha release measured for 4 hrs by ELISA based assay relative to diprovocim-1; assay type: cell-based; design: Activity: concentration or dose not given beside the values; conditions: Macrophage, filed as agonist
Method in brief: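 Thioglycolate-elicited peritoneal macrophages from wild type C57BL/6J mice, harvested by PBS lavage 4 d after i.p. 4% thioglycolate. Cultured in DMEM/10% FBS at 37 °C, 5% CO2, seeded at 1 × 10⁵ cells/well and exposed to graded compound concentrations for 4 h, with final DMSO ≤0.5% held constant. LPS served as positive control. Supernatant mouse TNF-α was read by ELISA. EC50 from duplicate means.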

| Activity (Toll-like receptor 1/2) [%] | Activity [1] [%] | Compound |
| --- | --- | --- |
| 100 | 100 | O=C(CNC(=O)C(F)(F)F)OCCCCCCCCCCCCNC(=O)[C@@H]1CN(C(=O)c2ccc(C(=O)N3C[C@@H](C(=O)N[C@H]4C[C@@H]4c4ccccc4)[C@H](C(=O)N[C@H]4C[C@@H]4c4ccccc4)C3)cc2)C[C@H]1C(=O)N[C@H]1C[C@@H]1c1ccccc1 |
| 130 | 120 | N#CCC(=O)OCCCCCCCCCCCCNC(=O)[C@@H]1CN(C(=O)c2ccc(C(=O)N3C[C@@H](C(=O)N[C@H]4C[C@@H]4c4ccccc4)[C@H](C(=O)N[C@H]4C[C@@H]4c4ccccc4)C3)cc2)C[C@H]1C(=O)N[C@H]1C[C@@H]1c1ccccc1 |
| 100 | 200 | CC(C)(C)OC(=O)N[C@@H](CCCCNC(=O)OCC1c2ccccc2-c2ccccc21)C(=O)OCCCCCCCCCCCCNC(=O)[C@@H]1CN(C(=O)c2ccc(C(=O)N3C[C@@H](C(=O)N[C@H]4C[C@@H]4c4ccccc4)[C@H](C(=O)N[C@H]4C[C@@H]4c4ccccc4)C3)cc2)C[C@H]1C(=O)N[C@H]1C[C@@H]1c1ccccc1 |
| 90 | 90 | CC(C)(C)OC(=O)NCC(=O)NCCCCCCCCCCCCNC(=O)[C@@H]1CN(C(=O)c2ccc(C(=O)N3C[C@@H](C(=O)N[C@H]4C[C@@H]4c4ccccc4)[C@H](C(=O)N[C@H]4C[C@@H]4c4ccccc4)C3)cc2)C[C@H]1C(=O)N[C@H]1C[C@@H]1c1ccccc1 |
| 70 | 120 | CC(C)(C)OC(=O)NCCCCCCCCCCCCNC(=O)[C@@H]1CN(C(=O)c2ccc(C(=O)N3C[C@@H](C(=O)N[C@H]4C[C@@H]4c4ccccc4)[C@H](C(=O)N[C@H]4C[C@@H]4c4ccccc4)C3)cc2)C[C@H]1C(=O)N[C@H]1C[C@@H]1c1ccccc1 |
| 90 | 100 | CC(C)(C)OC(=O)N1CCC[C@H]1C(=O)OCCCCCCCCCCCCNC(=O)[C@@H]1CN(C(=O)c2ccc(C(=O)N3C[C@@H](C(=O)N[C@H]4C[C@@H]4c4ccccc4)[C@H](C(=O)N[C@H]4C[C@@H]4c4ccccc4)C3)cc2)C[C@H]1C(=O)N[C@H]1C[C@@H]1c1ccccc1 |
| 100 | 170 | O=C(CNC(=O)OCC1c2ccccc2-c2ccccc21)OCCCCCCCCCCCCNC(=O)[C@@H]1CN(C(=O)c2ccc(C(=O)N3C[C@@H](C(=O)N[C@H]4C[C@@H]4c4ccccc4)[C@H](C(=O)N[C@H]4C[C@@H]4c4ccccc4)C3)cc2)C[C@H]1C(=O)N[C@H]1C[C@@H]1c1ccccc1 |
| 90 | 380 | O=C(NCCCCCCCCc1ccc(O)cc1)[C@@H]1CN(C(=O)c2ccc(C(=O)N3C[C@@H](C(=O)N[C@H]4C[C@@H]4c4ccccc4)[C@H](C(=O)N[C@H]4C[C@@H]4c4ccccc4)C3)cc2)C[C@H]1C(=O)N[C@H]1C[C@@H]1c1ccccc1 |
| 100 | 220 | CC(C)(C)OC(=O)N[C@@H](Cc1ccccc1)C(=O)OCCCCCCCCCCCCNC(=O)[C@@H]1CN(C(=O)c2ccc(C(=O)N3C[C@@H](C(=O)N[C@H]4C[C@@H]4c4ccccc4)[C@H](C(=O)N[C@H]4C[C@@H]4c4ccccc4)C3)cc2)C[C@H]1C(=O)N[C@H]1C[C@@H]1c1ccccc1 |
| 110 | 400 | CC(C)(C)OC(=O)C(=O)NCC(=O)OCCCCCCCCCCCCNC(=O)[C@@H]1CN(C(=O)c2ccc(C(=O)N3C[C@@H](C(=O)N[C@H]4C[C@@H]4c4ccccc4)[C@H](C(=O)N[C@H]4C[C@@H]4c4ccccc4)C3)cc2)C[C@H]1C(=O)N[C@H]1C[C@@H]1c1ccccc1 |
| 100 | 60 | O=C(O)/C=C/C(=O)NCC(=O)OCCCCCCCCCCCCNC(=O)[C@@H]1CN(C(=O)c2ccc(C(=O)N3C[C@@H](C(=O)N[C@H]4C[C@@H]4c4ccccc4)[C@H](C(=O)N[C@H]4C[C@@H]4c4ccccc4)C3)cc2)C[C@H]1C(=O)N[C@H]1C[C@@H]1c1ccccc1 |

Continued, molecule first:

| Compound | Activity (Toll-like receptor 1/2) [%] | Activity [1] [%] |
| --- | --- | --- |
| CN(C)CC(=O)OCCCCCCCCCCCCNC(=O)[C@@H]1CN(C(=O)c2ccc(C(=O)N3C[C@@H](C(=O)N[C@H]4C[C@@H]4c4ccccc4)[C@H](C(=O)N[C@H]4C[C@@H]4c4ccccc4)C3)cc2)C[C@H]1C(=O)N[C@H]1C[C@@H]1c1ccccc1 | 100 | 140 |
| NCCCCCCCCCCCCNC(=O)[C@@H]1CN(C(=O)c2ccc(C(=O)N3C[C@@H](C(=O)N[C@H]4C[C@@H]4c4ccccc4)[C@H](C(=O)N[C@H]4C[C@@H]4c4ccccc4)C3)cc2)C[C@H]1C(=O)N[C@H]1C[C@@H]1c1ccccc1 | 140 | 130 |
| O=C(O)c1ccc(C(=O)NCCOCCCCCCCCCCCCNC(=O)[C@@H]2CN(C(=O)c3ccc(C(=O)N4C[C@@H](C(=O)N[C@H]5C[C@@H]5c5ccccc5)[C@H](C(=O)N[C@H]5C[C@@H]5c5ccccc5)C4)cc3)C[C@H]2C(=O)N[C@H]2C[C@@H]2c2ccccc2)cc1 | 100 | 50 |
| COC(=O)NCC(=O)OCCCCCCCCCCCCNC(=O)[C@@H]1CN(C(=O)c2ccc(C(=O)N3C[C@@H](C(=O)N[C@H]4C[C@@H]4c4ccccc4)[C@H](C(=O)N[C@H]4C[C@@H]4c4ccccc4)C3)cc2)C[C@H]1C(=O)N[C@H]1C[C@@H]1c1ccccc1 | 100 | 120 |
| [N-]=[N+]=NCC(=O)OCCCCCCCCCCCCNC(=O)[C@@H]1CN(C(=O)c2ccc(C(=O)N3C[C@@H](C(=O)N[C@H]4C[C@@H]4c4ccccc4)[C@H](C(=O)N[C@H]4C[C@@H]4c4ccccc4)C3)cc2)C[C@H]1C(=O)N[C@H]1C[C@@H]1c1ccccc1 | 100 | 120 |
| O=C(CNC(=O)c1ccc(C(=O)O)cc1)OCCCCCCCCCCCCNC(=O)[C@@H]1CN(C(=O)c2ccc(C(=O)N3C[C@@H](C(=O)N[C@H]4C[C@@H]4c4ccccc4)[C@H](C(=O)N[C@H]4C[C@@H]4c4ccccc4)C3)cc2)C[C@H]1C(=O)N[C@H]1C[C@@H]1c1ccccc1 | 100 | 60 |
| CC(C)(C)OCC(=O)OCCCCCCCCCCCCNC(=O)[C@@H]1CN(C(=O)c2ccc(C(=O)N3C[C@@H](C(=O)N[C@H]4C[C@@H]4c4ccccc4)[C@H](C(=O)N[C@H]4C[C@@H]4c4ccccc4)C3)cc2)C[C@H]1C(=O)N[C@H]1C[C@@H]1c1ccccc1 | 100 | 230 |
| CC(C)(C)OC(=O)Nc1ccc(C(=O)OCCCCCCCCCCCCNC(=O)[C@@H]2CN(C(=O)c3ccc(C(=O)N4C[C@@H](C(=O)N[C@H]5C[C@@H]5c5ccccc5)[C@H](C(=O)N[C@H]5C[C@@H]5c5ccccc5)C4)cc3)C[C@H]2C(=O)N[C@H]2C[C@@H]2c2ccccc2)cc1 | 90 | 540 |
| O=C(O)c1ccc(C(=O)OCCCCCCCCCCCCNC(=O)[C@@H]2CN(C(=O)c3ccc(C(=O)N4C[C@@H](C(=O)N[C@H]5C[C@@H]5c5ccccc5)[C@H](C(=O)N[C@H]5C[C@@H]5c5ccccc5)C4)cc3)C[C@H]2C(=O)N[C@H]2C[C@@H]2c2ccccc2)cc1 | 100 | 120 |
| CC(C)(C)OC(=O)c1ccc(C(=O)NCCOCCCCCCCCCCCCNC(=O)[C@@H]2CN(C(=O)c3ccc(C(=O)N4C[C@@H](C(=O)N[C@H]5C[C@@H]5c5ccccc5)[C@H](C(=O)N[C@H]5C[C@@H]5c5ccccc5)C4)cc3)C[C@H]2C(=O)N[C@H]2C[C@@H]2c2ccccc2)cc1 | 110 | 160 |
| CC(C)(C)OC(=O)N[C@@H](COCc1ccccc1)C(=O)OCCCCCCCCCCCCNC(=O)[C@@H]1CN(C(=O)c2ccc(C(=O)N3C[C@@H](C(=O)N[C@H]4C[C@@H]4c4ccccc4)[C@H](C(=O)N[C@H]4C[C@@H]4c4ccccc4)C3)cc2)C[C@H]1C(=O)N[C@H]1C[C@@H]1c1ccccc1 | 100 | 370 |
| CC(=O)NCC(=O)OCCCCCCCCCCCCNC(=O)[C@@H]1CN(C(=O)c2ccc(C(=O)N3C[C@@H](C(=O)N[C@H]4C[C@@H]4c4ccccc4)[C@H](C(=O)N[C@H]4C[C@@H]4c4ccccc4)C3)cc2)C[C@H]1C(=O)N[C@H]1C[C@@H]1c1ccccc1 | 90 | 180 |
| O=C(NCCCCCCCCCCCCOCc1ccc([N+](=O)[O-])cc1)[C@@H]1CN(C(=O)c2ccc(C(=O)N3C[C@@H](C(=O)N[C@H]4C[C@@H]4c4ccccc4)[C@H](C(=O)N[C@H]4C[C@@H]4c4ccccc4)C3)cc2)C[C@H]1C(=O)N[C@H]1C[C@@H]1c1ccccc1 | 110 | 230 |
| CC(C)(C)OC(=O)N[C@@H](CSCc1ccccc1)C(=O)OCCCCCCCCCCCCNC(=O)[C@@H]1CN(C(=O)c2ccc(C(=O)N3C[C@@H](C(=O)N[C@H]4C[C@@H]4c4ccccc4)[C@H](C(=O)N[C@H]4C[C@@H]4c4ccccc4)C3)cc2)C[C@H]1C(=O)N[C@H]1C[C@@H]1c1ccccc1 | 100 | 200 |
| Nc1ccc(CCCCCCCCNC(=O)[C@@H]2CN(C(=O)c3ccc(C(=O)N4C[C@@H](C(=O)N[C@H]5C[C@@H]5c5ccccc5)[C@H](C(=O)N[C@H]5C[C@@H]5c5ccccc5)C4)cc3)C[C@H]2C(=O)N[C@H]2C[C@@H]2c2ccccc2)cc1 | 100 | 250 |
| Nc1ccc(C(=O)OCCCCCCCCCCCCNC(=O)[C@@H]2CN(C(=O)c3ccc(C(=O)N4C[C@@H](C(=O)N[C@H]5C[C@@H]5c5ccccc5)[C@H](C(=O)N[C@H]5C[C@@H]5c5ccccc5)C4)cc3)C[C@H]2C(=O)N[C@H]2C[C@@H]2c2ccccc2)cc1 | 100 | 300 |
| CC(C)(C)OC(=O)c1ccc(C(=O)OCCCCCCCCCCCCNC(=O)[C@@H]2CN(C(=O)c3ccc(C(=O)N4C[C@@H](C(=O)N[C@H]5C[C@@H]5c5ccccc5)[C@H](C(=O)N[C@H]5C[C@@H]5c5ccccc5)C4)cc3)C[C@H]2C(=O)N[C@H]2C[C@@H]2c2ccccc2)cc1 | 90 | 190 |
